# Assay results pooled from the literature.
# Each line is one published result; the experiments were not run side by side.
# Target: Sigma non-opioid intracellular receptor 1 (SIGMAR1, Homo sapiens, UniProt Q99720)
SMILES,effect on,method,notes,Ki
COc1ccc2ccn(CCCCN3Cc4cc(OC)c(OC)cc4C3)c2c1,ligand displacement,radioligand,cell membranes,70 nM
CC(C)(C)Oc1cc(CCC(C)(C)N2Cc3ccc(S(C)(=O)=O)cc3C2)ccc1O,ligand displacement,radioligand,cell membranes,63 nM
CCCn1nc(C(=O)N2CCCCC2)c2c1CCC(N1CCN(c3ccc([N+](=O)[O-])cc3)CC1)C2 (stereo not drawn),ligand displacement,radioligand,,1590 nM
COc1ccc2[nH]c(C(=O)NC/C=C/CN3CCN(c4ccccc4OC)CC3)cc2c1,cell-free assay,,,> 10000 nM
COc1ccc2ccn(CCCCN3CCc4cc(OC)c(OC)cc4C3)c2c1,ligand displacement,radioligand,cell membranes,357 nM
CCCn1nc(C(=O)N(C)C)c2c1CCC(NCc1ccc(Cl)cc1)C2 (stereo not drawn),ligand displacement,radioligand,,> 10000 nM
CCN(CC)CCCC(C)Nc1ccnc2cc(Cl)ccc12 (stereo not drawn),ligand displacement,radioligand,,741 nM
CCCn1nc(C(=O)N2CCCCC2)c2c1CCC(NCCN1CCCCC1)C2 (stereo not drawn),ligand displacement,radioligand,,> 10000 nM
COc1ccccc1N1CCN(CCCCNC(=O)c2cc3cc(O)ccc3[nH]2)CC1,cell-free assay,,,> 10000 nM
COc1cc2c(cc1OC)CN(CCCCn1ccc3c(OC)cccc31)CC2,ligand displacement,radioligand,cell membranes,259 nM
COc1ccccc1N1CCN(CCCCNC(=O)c2cc3cc(OCCF)ccc3[nH]2)CC1,cell-free assay,,,> 10000 nM
OCCCN1CC[C@@H]2C[C@H]1c1cc(-c3ccc(C(F)(F)F)cc3)ccc12,ligand displacement,radioligand,,167 nM
